Experimental data reported in publication PMC4310626 (Biochemistry, 2014).
Where two headings read alike, the source gives them in different places.

What was measured:
[1] = biological target: E. coli NDH-1 NuoH mutant E36D (Escherichia coli, UniProt P0AFC7+P0AFD4+P33599, E36D); experiment: Inhibition of dNADH oxidase activity, NuoH mutant E36D; type: biochemical
[2] = biological target: E. coli NDH-1 NuoD mutant G225A (Escherichia coli, UniProt P0AFD4+P33599, G225A); experiment: Inhibition of dNADH oxidase activity, NuoD mutant G225A; type: biochemical
Sequence of E. coli NDH-1 NuoD mutant G225A (P33599 whole entry G225A): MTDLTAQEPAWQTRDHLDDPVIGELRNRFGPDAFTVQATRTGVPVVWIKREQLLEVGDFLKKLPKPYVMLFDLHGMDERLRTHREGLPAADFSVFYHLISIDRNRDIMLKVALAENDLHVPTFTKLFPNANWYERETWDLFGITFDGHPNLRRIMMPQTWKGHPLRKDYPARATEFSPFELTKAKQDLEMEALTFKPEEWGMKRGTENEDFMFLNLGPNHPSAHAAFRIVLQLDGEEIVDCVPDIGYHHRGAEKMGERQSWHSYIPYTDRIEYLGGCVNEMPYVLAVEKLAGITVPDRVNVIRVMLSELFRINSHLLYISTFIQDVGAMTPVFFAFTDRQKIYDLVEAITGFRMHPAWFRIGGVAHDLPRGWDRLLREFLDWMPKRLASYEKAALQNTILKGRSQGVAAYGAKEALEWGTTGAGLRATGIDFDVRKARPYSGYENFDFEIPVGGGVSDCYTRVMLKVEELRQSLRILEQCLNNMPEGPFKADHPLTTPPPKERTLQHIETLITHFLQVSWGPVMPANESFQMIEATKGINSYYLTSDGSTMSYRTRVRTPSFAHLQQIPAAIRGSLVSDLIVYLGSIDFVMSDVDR
Sequence of E. coli NDH-1 NuoD mutant G225A (P0AFD4 whole entry): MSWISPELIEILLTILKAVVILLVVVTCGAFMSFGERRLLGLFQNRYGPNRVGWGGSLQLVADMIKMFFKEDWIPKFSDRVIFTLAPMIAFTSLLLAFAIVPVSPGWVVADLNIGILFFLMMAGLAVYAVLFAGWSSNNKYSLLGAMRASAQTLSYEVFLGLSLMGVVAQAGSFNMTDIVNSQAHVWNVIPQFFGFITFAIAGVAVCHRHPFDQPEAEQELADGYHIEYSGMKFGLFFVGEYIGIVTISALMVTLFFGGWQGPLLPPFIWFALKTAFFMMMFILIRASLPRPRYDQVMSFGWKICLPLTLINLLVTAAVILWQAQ
Sequence of E. coli NDH-1 NuoD mutant G225A (P0AFC7 whole entry partner): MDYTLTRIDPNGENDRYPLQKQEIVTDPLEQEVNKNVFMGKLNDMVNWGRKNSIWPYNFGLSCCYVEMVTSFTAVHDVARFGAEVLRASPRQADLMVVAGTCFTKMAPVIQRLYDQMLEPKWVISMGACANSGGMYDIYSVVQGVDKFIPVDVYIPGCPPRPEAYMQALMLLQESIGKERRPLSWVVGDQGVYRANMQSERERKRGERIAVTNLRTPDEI
Summary of the method: (§1)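 Inverted membrane vesicles came from chromosomal NuoD-segment mutant or wild-type E. coli, grown overnight at 37 °C in Terrific Broth and disrupted by sonication and French press. The assay used 80 μg protein/mL in 10 mM potassium phosphate (pH 7.0) with 1 mM EDTA, no KCN and no added acceptor, at 30 °C. After 1 min preincubation with test compound, 150 μM dNADH was added. A340 was followed (ε 6.22 mM⁻¹ cm⁻¹), and IC50 was taken as the concentration giving 50% inhibition.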

[3] = biological target: E. coli NDH-1 NuoH mutant D63E (Escherichia coli, UniProt P0AFC7+P0AFD4+P33599, D63E); experiment: Inhibition of dNADH oxidase activity, NuoH mutant D63E; type: biochemical
[4] = biological target: E. coli NDH-1 NuoD mutant H224R (Escherichia coli, UniProt P0AFD4+P33599, H224R); experiment: Inhibition of dNADH oxidase activity, NuoD mutant H224R; type: biochemical; conditions: read-out: app IC50, 50% inhibition of the dNADH oxidase activity
[5] = biological target: E. coli NDH-1 NuoD mutant Y273F (Escherichia coli, UniProt P0AFD4+P33599, Y273F); experiment: Inhibition of dNADH oxidase activity, NuoD mutant Y273F; type: biochemical
Sequence of E. coli NDH-1 NuoD mutant Y273F (P33599 whole entry Y273F): as the sequence (P33599 whole entry G225A) above, with A225G, Y273F counted along it
Sequence of E. coli NDH-1 NuoD mutant Y273F (P0AFD4 whole entry): as the sequence (P0AFD4 whole entry) above
Sequence of E. coli NDH-1 NuoD mutant Y273F (P0AFC7 whole entry partner): as the sequence (P0AFC7 whole entry partner) above
Summary of the method: as §1

[6] = biological target: E. coli NDH-1 NuoD mutant H315R (Escherichia coli, UniProt P0AFD4+P33599, H315R); experiment: Inhibition of dNADH oxidase activity, NuoD mutant H315R; type: biochemical
Sequence of E. coli NDH-1 NuoD mutant H315R (P33599 whole entry H315R): as the sequence (P33599 whole entry G225A) above, with A225G, H315R counted along it
Sequence of E. coli NDH-1 NuoD mutant H315R (P0AFD4 whole entry): as the sequence (P0AFD4 whole entry) above
Sequence of E. coli NDH-1 NuoD mutant H315R (P0AFC7 whole entry partner): as the sequence (P0AFC7 whole entry partner) above
Summary of the method: as §1

[7] = biological target: E. coli NDH-1 NuoD mutant D325A (Escherichia coli, UniProt P0AFD4+P33599, D325A); experiment: Inhibition of dNADH oxidase activity, NuoD mutant D325A; type: biochemical
Summary of the method: as §1

E. coli NDH-1 wild-type [8] = biological target: T1, E. coli NDH-1 wild-type (Escherichia coli, UniProt P0AFD4+P33599); experiment: Inhibition of dNADH oxidase activity in membrane vesicles, wild-type; type: biochemical
T1 sequence (P33599 whole entry): as the sequence (P33599 whole entry G225A) above, with A225G counted along it
T1 sequence (P0AFD4 whole entry): as the sequence (P0AFD4 whole entry) above
T1 sequence (P0AFC7 whole entry partner): as the sequence (P0AFC7 whole entry partner) above
Summary of the method: as §1

[9] = biological target: E. coli NDH-1, other NuoD mutants (Escherichia coli, UniProt P0AFD4+P33599); experiment: Inhibition of dNADH oxidase activity, other NuoD mutants; type: biochemical; conditions: read-out: IC50 values; all other NuoD mutants (other than G225A, Y273F)
Summary of the method: as §1

[10] = biological target: E. coli NDH-1 NuoD mutant G251A (Escherichia coli, UniProt P0AFD4+P33599, G251A); experiment: Inhibition of dNADH oxidase activity, NuoD mutant G251A; type: biochemical
Summary of the method: as §1

[11] = biological target: E. coli NDH-1 NuoH mutant E71A (Escherichia coli, UniProt P0AFC7+P0AFD4+P33599, E71A); experiment: Inhibition of dNADH oxidase activity, NuoH mutant E71A; type: biochemical; conditions: app IC50, 50% inhibition of the dNADH oxidase activity
[12] = biological target: E. coli NDH-1 NuoH mutant P49A (Escherichia coli, UniProt P0AFC7+P0AFD4+P33599, P49A); experiment: Inhibition of dNADH oxidase activity, NuoH mutant P49A; type: biochemical
[13] = biological target: E. coli NDH-1 NuoD mutant R270K (Escherichia coli, UniProt P0AFD4+P33599, R270K); experiment: Inhibition of dNADH oxidase activity, NuoD mutant R270K; type: biochemical; conditions: app IC50, 50% inhibition of the dNADH oxidase activity
Summary of the method: as §1

[14] = biological target: E. coli NDH-1 NuoH mutant K303A (Escherichia coli, UniProt P0AFC7+P0AFD4+P33599, K303A); experiment: Inhibition of dNADH oxidase activity, NuoH mutant K303A; type: biochemical
[15] = biological target: E. coli NDH-1 NuoD mutant G235A (Escherichia coli, UniProt P0AFD4+P33599, G235A); experiment: Inhibition of dNADH oxidase activity, NuoD mutant G235A; type: biochemical
Summary of the method: as §1

[16] = biological target: E. coli NDH-1 NuoD mutant G235V (Escherichia coli, UniProt P0AFD4+P33599, G235V); experiment: Inhibition of dNADH oxidase activity, NuoD mutant G235V; type: biochemical
Summary of the method: as §1

[17] = biological target: E. coli NDH-1 NuoD mutant R298A (Escherichia coli, UniProt P0AFD4+P33599, R298A); experiment: Inhibition of dNADH oxidase activity, NuoD mutant R298A; type: biochemical; conditions: app IC50, 50% inhibition of the dNADH oxidase activity
Summary of the method: as §1

[18] = biological target: E. coli NDH-1 NuoD mutant E236A (Escherichia coli, UniProt P0AFD4+P33599, E236A); experiment: Inhibition of dNADH oxidase activity, NuoD mutant E236A; type: biochemical
Summary of the method: as §1

[19] = biological target: E. coli NDH-1 NuoD mutant R228K (Escherichia coli, UniProt P0AFD4+P33599, R228K); experiment: Inhibition of dNADH oxidase activity, NuoD mutant R228K; type: biochemical; conditions: app IC50, 50% inhibition of the dNADH oxidase activity
Summary of the method: as §1

[20] = biological target: E. coli NDH-1 NuoD mutant D325E (Escherichia coli, UniProt P0AFD4+P33599, D325E); experiment: Inhibition of dNADH oxidase activity, NuoD mutant D325E; type: biochemical
Summary of the method: as §1

[21] = biological target: E. coli NDH-1 NuoD mutant E236D (Escherichia coli, UniProt P0AFD4+P33599, E236D); experiment: Inhibition of dNADH oxidase activity, NuoD mutant E236D; type: biochemical
Summary of the method: as §1

[22] = biological target: E. coli NDH-1 NuoD mutant H315A (Escherichia coli, UniProt P0AFD4+P33599, H315A); experiment: Inhibition of dNADH oxidase activity, NuoD mutant H315A; type: biochemical
Summary of the method: as §1

[23] = biological target: E. coli NDH-1 NuoD mutant G251V (Escherichia coli, UniProt P0AFD4+P33599, G251V); experiment: Inhibition of dNADH oxidase activity, NuoD mutant G251V; type: biochemical; conditions: app IC50, 50% inhibition of the dNADH oxidase activity
Summary of the method: as §1

E. coli NDH-1 wild-type [24] = biological target: T1, E. coli NDH-1 wild-type; conditions: read-out: IC50 value, ref [16],[55]; cited from earlier work
[25] = biological target: E. coli NDH-1 NuoH mutant E216A (Escherichia coli, UniProt P0AFC7+P0AFD4+P33599, E216A); experiment: Inhibition of dNADH oxidase activity, NuoH mutant E216A; type: biochemical
[26] = biological target: E. coli NDH-1 NuoD mutant H355A (Escherichia coli, UniProt P0AFD4+P33599, H355A); experiment: Inhibition of dNADH oxidase activity, NuoD mutant H355A; type: biochemical
Summary of the method: as §1

[27] = biological target: E. coli NDH-1 NuoD mutant R311K (Escherichia coli, UniProt P0AFD4+P33599, R311K); experiment: Inhibition of dNADH oxidase activity, NuoD mutant R311K; type: biochemical
Summary of the method: as §1

[28] = biological target: E. coli NDH-1 NuoH mutant E157K (Escherichia coli, UniProt P0AFC7+P0AFD4+P33599, E157K); experiment: Inhibition of dNADH oxidase activity, NuoH mutant E157K; type: biochemical
[29] = biological target: E. coli NDH-1 NuoD mutant R228A (Escherichia coli, UniProt P0AFD4+P33599, R228A); experiment: Inhibition of dNADH oxidase activity, NuoD mutant R228A; type: biochemical; conditions: app IC50, 50% inhibition of the dNADH oxidase activity
Summary of the method: as §1

[30] = biological target: E. coli NDH-1 NuoD mutant E308D (Escherichia coli, UniProt P0AFD4+P33599, E308D); experiment: Inhibition of dNADH oxidase activity, NuoD mutant E308D; type: biochemical; conditions: app IC50, 50% inhibition of the dNADH oxidase activity
Summary of the method: as §1

[31] = biological target: E. coli NDH-1 NuoH mutant Q44A (Escherichia coli, UniProt P0AFC7+P0AFD4+P33599, Q44A); experiment: Inhibition of dNADH oxidase activity, NuoH mutant Q44A; type: biochemical
[32] = biological target: E. coli NDH-1 NuoD mutant R298K (Escherichia coli, UniProt P0AFD4+P33599, R298K); experiment: Inhibition of dNADH oxidase activity, NuoD mutant R298K; type: biochemical
Summary of the method: as §1

[N-]=[N+]=Nc1ccc2ncnc(NCCc3ccc(I)cc3)c2c1 [AzQ, 6-azido-4-(4-iodophenetylamino) quinazoline]
decrease in the IC50 value ([1]; NuoH mutant E36D versus wild-type): 3–4 fold
increase in the IC50 value ([2]; NuoD mutant G225A versus wild-type): ~3 fold
decrease in the IC50 value ([3]; NuoH mutant D63E versus wild-type): 3–4 fold
IC50 [4]: 1130 nM
increase in the IC50 value ([5]; NuoD mutant Y273F versus wild-type): ~2.5 fold
IC50 ([5]; read-out: app IC50, 50% inhibition of the dNADH oxidase activity, NuoD mutant Y273F): 2530 nM
IC50 ([6]; read-out: app IC50, 50% inhibition of the dNADH oxidase activity, NuoD mutant H315R): 903 nM
IC50 ([7]; read-out: app IC50, 50% inhibition of the dNADH oxidase activity, NuoD mutant D325A): 1140 nM
IC50 (E. coli NDH-1 wild-type [8]; read-out: app IC50, 50% inhibition of the dNADH oxidase activity, WT, NuoD series (Table 3)): 1080 nM
IC50 (E. coli NDH-1 wild-type [8]; read-out: app IC50, 50% inhibition of the dNADH oxidase activity, WT, NuoH series (Table 4)): 1080 nM
IC50 [9]: 1000 nM

CCCCCCCCCCCC[C@H](O)[C@H]1CC[C@H]([C@H]2CC[C@H]([C@H](O)CCCCCCCC[C@@H](O)CC3=C[C@H](C)OC3=O)O2)O1 [squamotacin]
IC50 [10]: 4 nM
IC50 [11]: 3 nM
IC50 [12]: 5 nM
IC50 ([1]; app IC50, 50% inhibition of the dNADH oxidase activity, NuoH mutant E36D): 3 nM
IC50 [13]: 2 nM
IC50 [14]: 10 nM
IC50 [15]: 4 nM
IC50 [16]: 6 nM
IC50 [17]: 2 nM
IC50 [18]: 5 nM
IC50 [19]: 3 nM
IC50 [2]: 5 nM
IC50 [20]: 5 nM
IC50 ([3]; app IC50, 50% inhibition of the dNADH oxidase activity, NuoH mutant D63E): 4 nM
IC50 [21]: 7 nM
IC50 [22]: 10 nM
IC50 [23]: 2 nM
IC50 [5]: 9 nM
IC50 (E. coli NDH-1 wild-type [24]): 2 to 10 nM
IC50 [25]: 8 nM
IC50 [26]: 5 nM
IC50 [27]: 4 nM
IC50 [28]: 6 nM
IC50 [29]: 2 nM
IC50 [6]: 4 nM
IC50 [7]: 11 nM
IC50 (E. coli NDH-1 wild-type [8]): 10 nM
IC50 [30]: 2 nM
IC50 [31]: 5 nM
IC50 [32]: 4 nM
